For 3 compounds, Kd results are on record in PMC6431292 (Journal of molecular biology, 2018).

Substitutions are numbered along the chain they refer to.

Common to all, as to assay type: binding
Assay [1] concerns the target T1, BLVRB (biliverdin reductase B) (Homo sapiens, UniProt P30043).
T1 sequence (P30043 1-206): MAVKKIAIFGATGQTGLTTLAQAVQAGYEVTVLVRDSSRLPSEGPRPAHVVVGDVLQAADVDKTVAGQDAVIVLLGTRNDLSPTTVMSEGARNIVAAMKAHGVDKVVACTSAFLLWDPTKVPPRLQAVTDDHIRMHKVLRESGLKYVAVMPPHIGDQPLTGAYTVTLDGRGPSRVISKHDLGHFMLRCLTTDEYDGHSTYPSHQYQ
Nature of the assay: NMR titration.

The target in assay [2] is T1, BLVRB (biliverdin reductase B). Nature of the assay: isothermal titration calorimetry. A general note: In ITC the heat of successive injections is recorded.
For assay [3], the target named is T2, BLVRB (biliverdin reductase B) (Homo sapiens, UniProt P30043, R78A).
T2 sequence (P30043 1-206 R78A): T1 sequence (P30043 1-206) with R78A
Nature of the assay: isothermal titration calorimetry. In a few lines:
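Human BLVRB (R78A mutant) expressed in E. coli BL21/DE3 with a cleavable N-terminal His-tag, Ni-purified under denaturing conditions, refolded by dialysis, tag removed, then gel-filtered. ITC used 100 μM enzyme in the cell, titrated with reduced or oxidized coenzyme (freshly prepared) at 1 mM. Buffer was 50 mM Bis–Tris pH 6.5, 50 mM NaCl, 1 mM DTT, at 20 °C. Runs were done in duplicate.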

By Kd is commonly meant a measure of binding affinity in units of concentration. In turn, `Cc1cc2nc3c(=O)[nH]c(=O)nc-3n(C[C@H](O)[C@H](O)[C@H](O)COP(=O)(O)OP(=O)(O)OC[C@H]3O[C@@H](n4cnc5c(N)ncnc54)[C@H](O)[C@@H]3O)c2cc1C` [FAD] returned a Kd in assay [1] of 590000 ± 80000 nM.

In assay [2], `NC(=O)C1=CN([C@@H]2O[C@H](COP(=O)(O)OP(=O)(O)OC[C@H]3O[C@@H](n4cnc5c(N)ncnc54)[C@H](OP(=O)(O)O)[C@@H]3O)[C@@H](O)[C@H]2O)C=CC1` [NADPH] came in with a Kd of 300 ± 200 nM.

For the compound `NC(=O)c1ccc[n+]([C@@H]2O[C@H](COP(=O)(O)OP(=O)(O)OC[C@H]3O[C@@H](n4cnc5c(N)ncnc54)[C@H](OP(=O)(O)O)[C@@H]3O)[C@@H](O)[C@H]2O)c1` [NADP^+], the Kd in assay [2] is 400 ± 200 nM; in assay [3], 2800 ± 200 nM.
